Assay outcomes as filed in PubChem.
A selection: hits, their analogues and other compounds. The true share with any hit is near 6.8%.
HSF1 inhib = HSF1 inhibitors in luciferase reporter cells, primary screen, cell-based, NIH3T3, luminescence; NIH3T3-HGL HSE-luciferase, MG132-induced, luminescence 8 h; hits give low values; activity change, negative = inhibition, % at 7.5 µM (by protocol); 0.77% of 300,000 active;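 active = more than half of replicate wells show activity change below -50%, luminescence cut by over half; inconclusive = some wells, but at most half, below -50%; inactive = no replicate well below -50%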;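 also: luciferase reports HSF-1 transcriptional activity via heat shock element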
HSF-1 act = HSF-1 activators, primary screen, NIH3T3-HGL cells, MG132 stress, luminescence, single point. 1.7% of 300,000 active. NIH3T3-HGL HSF-1 luciferase reporter, 8 h; 100% = twice DMSO control signal. activation, % at 9 µM. AID 504408, 2011;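 active = mean replicate activation of at least 50% with a set share of replicates each reaching 50%; inconclusive = only one of those two conditions met; inactive = mean below 50% and too few replicates reaching it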
core dimer inh = inhibitors of HCV core protein dimerization, primary screen, biochemical, TR-FRET, high-throughput. TR-FRET GST/Flag-core106 dimerization, 1536-well. inhibition, % at 5 µM. 0.33% of 300,000 active;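 active = inhibition above the mean of all tested compounds plus 3 SD, set per screening campaign, cut at about 45% in these data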
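test system = GST/Flag-tagged HCV core106 proteins | probe or stimulus = Eu donor and XL665 acceptor anti-tag antibodies | times = compound-protein-antibody incubation 4 h at 22.5 °C | signal = TR-FRET, excitation 340 nm, emission 617 and 671 nm | measure = percent inhibition of core106 dimerization signal | controls = wells lacking GST-core106 and wells with excess unlabelled core106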
ALR H2O2 inh = inhibitors of human ALR sulfhydryl oxidase, primary screen, biochemical, H2O2 detection, HRP-luminol luminescence, single point; FAD-linked sulfhydryl oxidase ALR (Homo sapiens), P55789; purified ALR, DTT oxidation; inhibition, % (no concentration beside the values); 3.8% of 290,000 active;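 active = mean replicate inhibition above about 79%, with every replicate also reaching it, limit read from the data; inconclusive = only one of the two criteria met; inactive = mean below limit and not every replicate reaching it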
Target sequence (P55789 whole entry, looked up): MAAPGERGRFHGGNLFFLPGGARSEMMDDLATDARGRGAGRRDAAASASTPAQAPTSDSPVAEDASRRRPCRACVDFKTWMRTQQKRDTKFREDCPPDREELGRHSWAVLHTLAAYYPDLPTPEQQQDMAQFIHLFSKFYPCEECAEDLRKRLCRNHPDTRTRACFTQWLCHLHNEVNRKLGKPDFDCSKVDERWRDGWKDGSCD
AI-2 QS mod = Vibrio harveyi AI-2 quorum sensing modulators, primary screen, JMH597 strain, luminescence/OD600 ratio | Vibrio harveyi JMH597 AI-2 luminescence/OD600 ratio, 9 h; hits give low values; strain lacks LuxN and CqsS sensors; 0 = neutral-control median | activity change, % at 7.5 µM | 0.4% of 300,000 active | AID 2094, 2009; in the data active = activity change below about -75%, passing the limit was not always enough; inconclusive = no clear call, values can overlap the other calls;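 also: luminescence divided by OD600 gain over 9 h not by final OD600 alone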
PHOSPHO1 block = PubChem AID 1565; 1.1% of 290,000 active; Phosphoethanolamine/phosphocholine phosphatase (Homo sapiens), Q8TCT1; recombinant PHOSPHO1, absorbance phosphatase assay; inhibition, % at 13.3 µM; in the data active = inhibition above about 60%
Target sequence (Q8TCT1 whole entry, looked up): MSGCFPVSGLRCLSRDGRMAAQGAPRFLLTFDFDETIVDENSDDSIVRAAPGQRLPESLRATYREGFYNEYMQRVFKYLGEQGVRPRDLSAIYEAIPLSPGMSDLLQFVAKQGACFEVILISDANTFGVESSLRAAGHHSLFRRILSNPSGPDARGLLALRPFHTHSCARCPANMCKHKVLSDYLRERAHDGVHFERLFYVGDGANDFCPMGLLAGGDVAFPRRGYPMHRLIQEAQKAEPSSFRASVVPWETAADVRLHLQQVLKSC
Large screens that a line does not name were inactive.

CN(CC(=O)NCc1ccccc1)S(=O)(=O)c1ccc2c(c1)CCC(=O)N2	none
Cn1nc(-c2ccc(Cl)cc2)nc2c(=O)n(C)c(=O)nc1-2	HSF1 inhib -95, core dimer inh 68, AI-2 QS mod -77
CC1(c2nnc(-c3cccc(Cl)c3)o2)CC(c2cccnc2)=NO1 (configuration not stated)	none (no result: PHOSPHO1 block)
CCOC(=O)/C(=N\Nc1cccc(C(F)(F)F)c1)N(CCOC)CCOC	ALR H2O2 inh 97
CC(/C=N/n1c(-c2cc(C)[nH]n2)n[nH]c1=S)=C\c1ccccc1	none
CN(C)c1ccc(/C=N/Nc2ccc(-n3ccnc3)nn2)cc1	HSF1 inhib inconclusive, ALR H2O2 inh 94, PHOSPHO1 block 86
Oc1cc(-n2cccn2)c(O)cc1-n1cccn1	none
O=C(O)c1cc(N/N=C2/CC(c3ccccc3)Oc3ccccc32)ccc1Cl (configuration not stated)	ALR H2O2 inh 97.6
Cc1ccc(NC(=O)Nc2nnc(-c3ccncc3)s2)cc1C	none
Cc1cc(Br)ccc1OCCCCN1CCCCC1	none (no result: ALR H2O2 inh)
c1ccc(OCc2nn3c(-c4n[nH]c5c4CCC5)nnc3s2)cc1	core dimer inh 47
CC(C)(C)OC(=O)NN1CC(=O)N2Cc3ccccc3C[C@@H]2C1=O	none (no result: PHOSPHO1 block)
CCOc1ccc(OCCC(=O)N2CCN(S(=O)(=O)c3cccc(F)c3)CC2)cc1	none (no result: PHOSPHO1 block)
O=S(=O)(CCc1nc2ccccc2[nH]1)c1ccc(Cl)cc1	HSF1 inhib -89
CCOC(=O)c1c(NC(=O)C2C3C=CC(C3)C2C(=O)O)sc2c1CCC(C)C2 (configuration not stated)	ALR H2O2 inh 95.3
CC/C(=N\NC(=O)c1nnn(-c2nonc2N)c1CN(C)c1ccccc1)c1ccccc1	none
Cn1nc(SCC(=O)O)sc1=S	none
CCOC(=O)c1c(NC(=O)C2C3C=CC(C3)C2C(=O)O)sc2c1CCCC2 (configuration not stated)	none
O=C(COc1ccccc1)Nc1nnc(-c2ccccc2)o1	ALR H2O2 inh 92.7
CSc1ccc(CN(C)Cc2cc(=O)oc3c(C)c(C)ccc23)cc1	HSF1 inhib -69.1
CN(C)CCCn1c2c(c(SCC(=O)Nc3ccc4c(c3)OCO4)nc1=O)CCC2	ALR H2O2 inh 98.4 (no result: PHOSPHO1 block)
COc1ccc(CNC(=O)OCCN2CCN(S(=O)(=O)c3ccc(C)cc3)CCC2=O)cc1	HSF1 inhib -68
COc1ccc(OC)c(S(=O)(=O)NNC(=S)Nc2ccc3c(c2)OCO3)c1	ALR H2O2 inh 94
CCN(CC(=O)Nc1ccc2c(c1)OCCO2)C(=O)c1ccc(CS(C)(=O)=O)cc1	none (no result: HSF1 inhib, HSF-1 act, core dimer inh, AI-2 QS mod, PHOSPHO1 block)
CCOc1ccc2c(c1)[N+](C)(C)C(C)(C)C=C2C	HSF1 inhib -80
Cc1cc(C)c(S(=O)(=O)Nc2ccccc2C(=O)OCC(=O)NCc2ccccc2)c(C)c1	none
COc1ccccc1N1CCN(C(c2ccc(N(C)C)cc2)c2nnnn2CCc2ccccc2)CC1 (configuration not stated)	HSF1 inhib -72
CN1C(=O)C(O)(CC(=O)/C=C/c2ccco2)c2ccccc21 (configuration not stated)	none
CCc1ccc(NC(=O)CSc2nc(=O)n(CCCN3CCOCC3)c3c2CCCC3)cc1	ALR H2O2 inh 98 (no result: PHOSPHO1 block)
O=C1NC(=O)C(Nc2cccc3ccccc23)S1 (configuration not stated)	none
Cc1ccc(CNC(=O)c2ccc3nc4[nH]c5ccccc5c4nc3c2)cc1	HSF1 inhib -76 (no result: core dimer inh, ALR H2O2 inh)
CCOC(=O)c1ccc2c(c1)nc(SCc1cn3ccsc3n1)n2CC	none
CCOC(=O)C1=C(COC(=O)C2CC(=O)N(CCc3ccccc3)C2)NC(=O)NC1C (configuration not stated)	none (no result: HSF1 inhib, HSF-1 act, core dimer inh, AI-2 QS mod, PHOSPHO1 block)
Cc1cccc(Nc2nc(-c3ccc4c(c3)OCCO4)cs2)c1	HSF1 inhib -54, PHOSPHO1 block 73
COc1cc(NC(=O)Cc2cccs2)ccc1-n1cnnn1	HSF-1 act 75.5
CCN(CC)C(=O)C12CC3CC(CC(Br)(C3)C1)C2	none (no result: ALR H2O2 inh)
Cc1ccc2cc(CN(C(=O)c3ccco3)c3ccccc3)c(=O)[nH]c2c1	none
C/C(=N\Nc1nc2ccccc2s1)c1cccs1	none (no result: ALR H2O2 inh)
CCOc1cccc(/C=N/Nc2ccc(S(=O)(=O)N(CC)CC)cn2)c1O	none (no result: ALR H2O2 inh)
S=C(Nc1cccnc1)N1CCc2ccccc21	none
O=C1c2ccccc2C(=O)N1CCOc1ccccc1Cl	HSF-1 act 71.1
Cc1ccc(NC(=O)Nc2cccs2)c(Cl)c1	none
O=C(/C=C\c1cn(-c2ccccc2)nc1-c1ccccc1)Nc1nccs1	none
CCOC(=O)c1ccc(-n2c(CN3CCC(O)CC3)nc3ccc([N+](=O)[O-])cc3c2=O)cc1	none (no result: ALR H2O2 inh)
CCCCC1=CC2=C(c3ccco3)C(=O)C(C)(OC(=O)c3ccc(OC)cc3)C(=O)C2=CN1Cc1ccc2c(c1)OCO2 (configuration not stated)	core dimer inh 55
NCCCCCc1nnc(SC/C=C/c2ccccc2)o1	HSF-1 act 97.2
O=S(=O)(Cc1ccccc1)Nc1ccc(F)cc1	none (no result: core dimer inh)
Cc1ccc(C)c2c(N)c3c(nc12)CCCCC3 (tested in a mixture with another compound)	none
CC1CCCCN1CCCNC(=O)c1ccc(NC(=O)C2=CSCCO2)cc1 (configuration not stated)	none
CCOc1ccc(N/C(SCc2cccc([N+](=O)[O-])c2)=C(/C#N)C(N)=O)cc1	ALR H2O2 inh 99
O=C(Cn1cnc2ccccc2c1=O)N1CCc2ccccc2C1	PHOSPHO1 block 62.9
N#C/C(=C\c1ccc(Sc2nc3ccccc3[nH]2)o1)c1ccccc1	HSF-1 act 71
CCOC(=O)c1nnc(-c2ccccc2)nc1N1CC(C)OC(C)C1 (configuration not stated)	none
O=C(Nc1ncccc1O)c1cccc(S(=O)(=O)NCc2ccccc2)c1	none (no result: PHOSPHO1 block)
CC1(C)CC[C@]2(CO)CC[C@]3(C)C(=CCC4[C@@]5(C)CC[C@H](O)[C@@](C)(CO)C5CC[C@]43C)[C@@H]2C1 (some centres not stated)	none (no result: HSF1 inhib, HSF-1 act, core dimer inh, AI-2 QS mod, PHOSPHO1 block)
Cc1ccc(NC(=O)CSc2nnc(-c3ccccn3)n2C)cc1	none
COc1ccc(NC(=O)NNC(=O)c2ccc(-c3ccccc3)cc2)c(OC)c1	none (no result: core dimer inh)
Cc1ccc(-n2nc3c(=O)n(C(C)C(=O)NC4CC4)nc(C)c3c2C)cc1 (configuration not stated)	none (no result: ALR H2O2 inh)
Cc1nnc(NCCc2ccccc2)c2ccccc12	HSF-1 act 53.6 (no result: ALR H2O2 inh)
CCN(CC)c1ccc(NC(=O)CCCCCN2C(=O)c3ccccc3C2=O)cc1	ALR H2O2 inh 99
CCOC(=O)C1=C(CSc2nc(-c3ccccc3)ccc2C#N)OC(N)=C(C#N)C1c1ccccc1 (configuration not stated)	core dimer inh 53 (no result: ALR H2O2 inh)
CC(=O)n1cc(N(C(=O)CCl)c2ccc(Cl)cc2)c2ccccc21	HSF1 inhib -84 (no result: AI-2 QS mod)
O=C(CNC(=O)c1cccs1)c1ccc(Br)cc1	none
O=C(N/N=C/C=C\c1ccccc1[N+](=O)[O-])c1cc(-c2ccc3ccccc3c2)n[nH]1	HSF-1 act 64.0 (no result: core dimer inh, ALR H2O2 inh)
O=C(CSc1nc2cc(C(=O)O)ccc2c(=O)n1-c1ccc(F)cc1)Nc1ccc(F)c(F)c1F	none
COc1cc(/C=C/[N+](=O)[O-])ccc1OC(=O)/C=C/c1ccc(F)cc1	HSF-1 act 70
